One data set deals with T1, Lethal factor (Bacillus anthracis, UniProt P15917).
T1 sequence (P15917 whole entry): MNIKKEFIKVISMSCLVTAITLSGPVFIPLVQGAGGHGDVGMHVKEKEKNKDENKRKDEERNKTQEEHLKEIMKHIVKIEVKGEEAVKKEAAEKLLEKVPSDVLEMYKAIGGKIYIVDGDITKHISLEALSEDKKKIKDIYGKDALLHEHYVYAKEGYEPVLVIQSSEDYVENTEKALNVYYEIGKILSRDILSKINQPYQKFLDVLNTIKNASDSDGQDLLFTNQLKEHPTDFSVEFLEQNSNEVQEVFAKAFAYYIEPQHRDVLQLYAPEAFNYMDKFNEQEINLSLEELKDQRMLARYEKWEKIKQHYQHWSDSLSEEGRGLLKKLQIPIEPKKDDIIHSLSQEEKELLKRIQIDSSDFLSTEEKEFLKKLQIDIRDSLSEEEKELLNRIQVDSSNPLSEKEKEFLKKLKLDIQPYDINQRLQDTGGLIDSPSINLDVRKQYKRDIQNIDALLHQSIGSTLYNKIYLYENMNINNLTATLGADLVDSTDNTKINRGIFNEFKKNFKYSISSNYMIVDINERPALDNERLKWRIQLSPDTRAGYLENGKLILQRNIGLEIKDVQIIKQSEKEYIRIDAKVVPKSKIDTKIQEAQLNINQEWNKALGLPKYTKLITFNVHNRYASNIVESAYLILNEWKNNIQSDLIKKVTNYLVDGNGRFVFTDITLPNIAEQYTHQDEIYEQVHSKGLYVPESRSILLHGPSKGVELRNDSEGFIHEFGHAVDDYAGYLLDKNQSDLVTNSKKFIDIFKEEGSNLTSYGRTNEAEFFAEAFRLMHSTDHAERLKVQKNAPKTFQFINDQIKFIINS
In words: Inhibition of Bacillus anthracis lethal factor assessed as proteolysis using MCA-KKVYPYPME-Dap(Dnp)-NH2 peptide substrate by FRET assay. The essentials: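 Purified LF at 0.5 nM final with 40 μM peptide substrate in 20 mM HEPES pH 7.4, 0.1% Tween-20, 0.5 mg/mL BSA. The reaction was started by adding enzyme and incubated 4 h at 23°C to reach a steady-state rate. Cleavage was read as fluorescence increase (λex 324 nm, λem 395 nm). Ki was fitted to the tight-binding equation. Values are means of three experiments.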

Data set [1] in a line: Lipophilicity, log D of the compound at pH 7.4. The data set is classed as physicochemical. The conditions noted are these: buffer.
Data set [2] in a line: Solubility of the compound in 50% DNSO/PBS. The conditions noted are these: 50% DMSO/PBS. The data set is classed as physicochemical.
Data set [3] has as its system Rattus norvegicus. Nature of the data set: Inhibition of lethal factor-induced toxicity in Fischer 344 rat assessed as increase in median survival time at 5 mg/kg, iv relative to control. In kind it is functional, organism-based. Also on record: dose 5 mg/kg.
Data set [4] deals with Rattus norvegicus. Nature of the data set: Inhibition of lethal factor-induced toxicity in Fischer 344 rat assessed as increase in median survival time at 2.5 mg/kg, iv relative to control. Also on record: dose 2.5 mg/kg. The data set is classed as functional, organism-based.

Structures are written as SMILES. pKi: −log10 of the molar value. Active and inactive are the calls of the source. No cut-off for these calls is given here. Bounds are passed on as bounds.

One may read the pKi as the negative decadic logarithm of the Ki, by convention in mol/L. The logD is lipophilicity at a set pH, counting ionised and neutral species. As usually defined, the solubility is how much of the substance goes into solution per volume. As for `COc1ccc(CNCCCC[C@@H](Nc2cc(C)c(F)c(C)c2)C(=O)NO)cc1`, the pKi on Lethal factor is 9.36. The logD in data set [1] is under 3. In data set [2], this molecule displayed a solubility of over 5 µg/mL.
Taken in the same sequence, the figures for `CO[C@H](C[C@H](CCN1CCCC(CO)C1)C(=O)NO)c1ccc(F)cc1` (stereo partly specified) were 7.00, under 3 and over 5 µg/mL.
As for `CO[C@H](C[C@H](CCN1CCCCC1)C(=O)NO)c1ccc(F)cc1`, the pKi on Lethal factor is 6.64.
Turning to `Cc1cc(N[C@H](CCCCN)C(=O)NO)cc(C)c1F`, the pKi on Lethal factor was 8.09. In data set [1], the logD is under 3. In addition, the solubility in data set [2] was over 5 µg/mL.
Molecule `Cc1cc(N[C@H](CCCCNCc2ccc(F)cc2)C(=O)NO)cc(C)c1F` returned a logD in data set [1] of under 3. This molecule also yielded a solubility in data set [2] of over 5 µg/mL.
As to `CO[C@H](C[C@H](CCN1CCN(CCc2ccccc2)CC1)C(=O)NO)c1ccc(F)cc1`, on Lethal factor, the pKi was 6.93.
Turning to `CO[C@H](C[C@H](CCN1CCOCC1)C(=O)NO)c1ccc(F)cc1`, the pKi on Lethal factor is 6.46.
With `CO[C@H](C[C@H](CCN(C)C)C(=O)NO)c1ccc(F)cc1`, at Lethal factor, the pKi is 7.02. Further, the logD in data set [1] was under 3. In data set [2], this molecule gave a solubility of over 5 µg/mL.
`Cc1cc(CNCCCC[C@@H](Nc2cc(C)c(F)c(C)c2)C(=O)NO)ccc1F`: in data set [1], the logD is under 3. This molecule also showed a solubility in data set [2] of over 5 µg/mL. Also, the inhibition entry in the data set on Rattus norvegicus [3] and with Rattus norvegicus [4] was “Active” each time.
Consider `Cc1cc(N[C@H](CCCCNCc2cccc(F)c2)C(=O)NO)cc(C)c1F`, for which, on Lethal factor, the pKi is 9.07. Besides, the logD in data set [1] is under 3. In data set [2], this molecule gave a solubility of over 5 µg/mL.
With `Cc1cc(NC(=O)NCCCC[C@@H](Nc2cc(C)c(F)c(C)c2)C(=O)NO)ccc1F`, the pKi on Lethal factor is 8.03. In data set [1], this molecule returned a logD of under 3. In data set [2], this molecule registered a solubility of over 5 µg/mL.
With `CO[C@H](C[C@H](CCN(C)Cc1ccc(-c2ccc(F)c(C)c2)cc1)C(=O)NO)c1ccc(F)cc1`, the pKi on Lethal factor was 6.87.
On to `Cc1cc(N[C@H](CCCCNCc2ccc(C(F)(F)F)cc2)C(=O)NO)cc(C)c1F`, for which the pKi at Lethal factor is 9.33. Besides, the log distribution coefficient (logD) in data set [1] was under 3. In data set [2], this molecule had a solubility of over 5 µg/mL.
The corresponding values for `Cc1cc(N[C@H](CCCCNCc2ccc(C(C)(C)C)cc2)C(=O)NO)cc(C)c1F` are 8.85, under 3 and over 5 µg/mL.
In the case of `Cc1ccc(CNCCCC[C@@H](Nc2cc(C)c(F)c(C)c2)C(=O)NO)cc1`, on Lethal factor, the pKi was 9.39. This molecule also had a logD in data set [1] of under 3. The solubility in data set [2] was over 5 µg/mL.
The corresponding values for `Cc1cc(N[C@H](CCCCNCc2ccccc2F)C(=O)NO)cc(C)c1F` are 9.16, under 3 and over 5 µg/mL.
Turning to `CO[C@H](C[C@H](CCN(C)CCCc1ccccc1)C(=O)NO)c1ccc(F)cc1`, the pKi at Lethal factor was 7.38. In data set [1], the logD was under 3. The same molecule showed a solubility in data set [2] of over 5 µg/mL.
Taken in the same sequence, the figures for `Cc1cc(N[C@H](CCCCNCCCc2ccc(F)cc2)C(=O)NO)cc(C)c1F` were 8.89, under 3 and over 5 µg/mL.
With `Cc1cc(N[C@H](CCCCNCc2ccc(Cl)cc2)C(=O)NO)cc(C)c1F`, the pKi on Lethal factor was 8.96. In addition, the logD in data set [1] was under 3. For the same molecule, in data set [2], the solubility was over 5 µg/mL.
For `CO[C@H](C[C@H](CCN1CCN(Cc2ccccc2)CC1)C(=O)NO)c1ccc(F)cc1`, at Lethal factor, the pKi was 6.94.
Same read-out and setting: the result for `CO[C@H](C[C@H](CCN1CCCC1)C(=O)NO)c1ccc(F)cc1` reads 6.91.
In the case of `CO[C@H](C[C@H](CCN1CCN(c2ccccc2)CC1)C(=O)NO)c1ccc(F)cc1`, the pKi at Lethal factor was 6.82.
In turn, `Cc1cc(N[C@H](CCCCNCCc2ccc(F)cc2)C(=O)NO)cc(C)c1F` came in with a logD in data set [1] of under 3. The solubility in data set [2] was over 5 µg/mL.
Taken in the same sequence, the figures for `CO[C@H](C[C@H](CCN(C)CCCc1ccc(F)c(C)c1)C(=O)NO)c1ccc(F)cc1` were under 3 and over 5 µg/mL.
As to `Cc1cc(N[C@H](CCCCNCc2ccc([N+](=O)[O-])cc2)C(=O)NO)cc(C)c1F`, the pKi on Lethal factor was 9.52. In addition, in data set [1], the logD is under 3. Further, the solubility in data set [2] was over 5 µg/mL.
In the case of `CO[C@H](C[C@H](CCN1CCNCC1)C(=O)NO)c1ccc(F)cc1`, on Lethal factor, the pKi is 7.05. In data set [1], this molecule displayed a logD of under 3. The solubility in data set [2] is over 5 µg/mL.
As for `Cc1cc(S(=O)(=O)NCCCC[C@@H](Nc2cc(C)c(F)c(C)c2)C(=O)NO)ccc1F`, the pKi on Lethal factor is 8.51. In data set [1], this molecule came in with a logD of under 3. In addition, in data set [2], the solubility was over 5 µg/mL.
The corresponding values for `CO[C@H](C[C@H](CCN1CCCC(Cc2ccc(F)cc2)C1)C(=O)NO)c1ccc(F)cc1` (stereo partly specified) are 7.48, under 3 and over 5 µg/mL.
Consider `Cc1cc(C(=O)NCCCC[C@@H](Nc2cc(C)c(F)c(C)c2)C(=O)NO)ccc1F`, for which the pKi at Lethal factor is 8.14. In data set [1], this molecule registered a logD of under 3. The molecule also yielded a solubility in data set [2] of over 5 µg/mL.

Values taken from ChEMBL document CHEMBL1268892, “Antidotes to anthrax lethal factor intoxication. Part 1: Discovery of potent lethal factor inhibitors with in vivo efficacy” (Bioorg Med Chem Lett, 2010).
